ChEMBL document CHEMBL5724801, “EUbOPEN Chemogenomics Library - Multiplex” (2024)
Several values for one entry are separate records, joined by “and”; a condition that tells them apart may be missing. Equal values may be shown once.

Test system: HEK-293T
Assay: Multiplex assay against HEK293T
Assay type: toxicity, cell-based
Settings: human
Method in brief: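 Four dyes were applied at seeding to live cells: Hoechst33342, BioTracker Green Microtubule Cytoskeleton Dye, MitoTracker Red and Annexin V Alexa Fluor 680. Imaging after compound addition used a CQ1 microscope at 37°C and 5% CO2. CellPathfinder machine-learning gating then sorted cells into Hoechst high-intensity objects or normal cells, normal cells into healthy, pyknosed or fragmented nuclei, and pyknosed cells into mitotic or apoptotic, with tubulin, mitochondrial-mass and membrane-permeability phenotypes given as per cents of healthy-nucleus cells.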

[1] = 12 h, 1 µM, compound concentration 1 uM
[2] = 12 h, 10 µM, compound concentration 10 uM
[3] = 24 h, 1 µM, compound concentration 1 uM
[4] = 24 h, 10 µM, compound concentration 10 uM
[5] = 48 h, 1 µM, compound concentration 1 uM
[6] = 48 h, 10 µM, compound concentration 10 uM

CC(C)(O)C(=O)N1CCN(c2ccc(C(F)(F)F)c(C3=C(c4c[nH]c5ccccc45)C(=O)NC3=O)c2)CC1
Population Apoptotic (%) [1]: 33% and 46% | Population Fragmented Nuclei (%) [1]: 4% and 5% | Population Healthy Nuclei (%) [1]: 78% and 76% | Population Hoechst High Intensity Objects (%) [1]: 8% and 7% | Population Membrane Permeable-Phenotype (%) [1]: 0% | Population Mitochondria Different-Phenotype (%) [1]: 43% and 58% | Population Mitotic Cells (%) [1]: 66% and 53% | Population Normal (%) [1]: 91% and 92% | Population Pyknosed Nuclei (%) [1]: 16% and 17% | Population Tubulin-Different-Phenotype (%) [1]: 28% and 30% | Total Cell Count [1]: 381 and 293 | Population Apoptotic (%) [2]: 51% and 72% | Population Fragmented Nuclei (%) [2]: 4% and 3% | Population Healthy Nuclei (%) [2]: 74% and 75% | Population Hoechst High Intensity Objects (%) [2]: 10% and 7% | Population Membrane Permeable-Phenotype (%) [2]: 0% | Population Mitochondria Different-Phenotype (%) [2]: 61% and 90% | Population Mitotic Cells (%) [2]: 48% and 27% | Population Normal (%) [2]: 89% and 92% | Population Pyknosed Nuclei (%) [2]: 20% and 21% | Population Tubulin-Different-Phenotype (%) [2]: 62% and 63% | Total Cell Count [2]: 338 and 203 | Population Apoptotic (%) [3]: 33% and 29% | Population Fragmented Nuclei (%) [3]: 8% and 5% | Population Healthy Nuclei (%) [3]: 74% and 79% | Population Hoechst High Intensity Objects (%) [3]: 5% | Population Membrane Permeable-Phenotype (%) [3]: 0% | Population Mitochondria Different-Phenotype (%) [3]: 32% and 48% | Population Mitotic Cells (%) [3]: 66% and 70% | Population Normal (%) [3]: 94% | Population Pyknosed Nuclei (%) [3]: 17% and 14% | Population Tubulin-Different-Phenotype (%) [3]: 19% | Total Cell Count [3]: 469 and 335 | Population Apoptotic (%) [4]: 45% and 66% | Population Fragmented Nuclei (%) [4]: 6% and 2% | Population Healthy Nuclei (%) [4]: 71% | Population Hoechst High Intensity Objects (%) [4]: 4% and 7% | Population Membrane Permeable-Phenotype (%) [4]: 1% and 0% | Population Mitochondria Different-Phenotype (%) [4]: 48% and 84% | Population Mitotic Cells (%) [4]: 54% and 34% | Population Normal (%) [4]: 95% and 92% | Population Pyknosed Nuclei (%) [4]: 22% and 25% | Population Tubulin-Different-Phenotype (%) [4]: 43% and 60% | Total Cell Count [4]: 387 and 212 | Population Apoptotic (%) [5]: 25% and 27% | Population Fragmented Nuclei (%) [5]: 9% and 10% | Population Healthy Nuclei (%) [5]: 79% | Population Hoechst High Intensity Objects (%) [5]: 2% and 5% | Population Membrane Permeable-Phenotype (%) [5]: 0% | Population Mitochondria Different-Phenotype (%) [5]: 21% and 29% | Population Mitotic Cells (%) [5]: 74% and 72% | Population Normal (%) [5]: 97% and 94% | Population Pyknosed Nuclei (%) [5]: 10% | Population Tubulin-Different-Phenotype (%) [5]: 14% and 15% | Total Cell Count [5]: 780 and 571 | Population Apoptotic (%) [6]: 54% and 78% | Population Fragmented Nuclei (%) [6]: 8% and 9% | Population Healthy Nuclei (%) [6]: 71% | Population Hoechst High Intensity Objects (%) [6]: 8% | Population Membrane Permeable-Phenotype (%) [6]: 0% | Population Mitochondria Different-Phenotype (%) [6]: 53% and 71% | Population Mitotic Cells (%) [6]: 45% and 21% | Population Normal (%) [6]: 91% | Population Pyknosed Nuclei (%) [6]: 19% | Population Tubulin-Different-Phenotype (%) [6]: 25% and 40% | Total Cell Count [6]: 467 and 227
